# Only some compounds are listed: those with a hit (about 1.9% of all), similar ones and a draw of the others.
# PLCb3 inh = human PLC-beta3 inhibitors, primary screen, biochemical, fluorescence; 0.18% of 370,000 active; inhibition, % at 12.2 µM; AID 720704, 2013; 1-phosphatidylinositol 4,5-bisphosphate phosphodiesterase beta-3 (Homo sapiens), Q01970; Purified PLC-beta3, fluorogenic substrate; in the data active = inhibition above about 11%;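 note: 0% = median of compound wells on plate and 100% = full blocker control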
# PLC-gamma1 inh = PLC-gamma1 enzyme inhibitors, primary screen, biochemical, fluorescence, purified enzyme. 1-phosphatidylinositol 4,5-bisphosphate phosphodiesterase gamma-1 (Homo sapiens), P19174. fluorogenic substrate. inhibition, % at 12.2 µM. 0.84% of 370,000 active; in the data active = inhibition above about 9.5%
# sPLA2-III inh = human group III sPLA2 inhibitors, primary screen, biochemical, QFRET, BODIPY PC-A2 liposome substrate. Group 3 secretory phospholipase A2 (Homo sapiens), Q9NZ20. QFRET BODIPY PC-A2 liposome hydrolysis, fluorescence. 0.56% of 370,000 active. inhibition, % at 12.2 µM. AID 743126, 2013;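 active = inhibition above mean plus 3 SD of compounds lying within the high and low control bounds, cut at about 19% in these data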;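 note: 0% = median of test compound wells and 100% = no enzyme DMSO wells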
# Target sequence (Q9NZ20 whole entry, looked up): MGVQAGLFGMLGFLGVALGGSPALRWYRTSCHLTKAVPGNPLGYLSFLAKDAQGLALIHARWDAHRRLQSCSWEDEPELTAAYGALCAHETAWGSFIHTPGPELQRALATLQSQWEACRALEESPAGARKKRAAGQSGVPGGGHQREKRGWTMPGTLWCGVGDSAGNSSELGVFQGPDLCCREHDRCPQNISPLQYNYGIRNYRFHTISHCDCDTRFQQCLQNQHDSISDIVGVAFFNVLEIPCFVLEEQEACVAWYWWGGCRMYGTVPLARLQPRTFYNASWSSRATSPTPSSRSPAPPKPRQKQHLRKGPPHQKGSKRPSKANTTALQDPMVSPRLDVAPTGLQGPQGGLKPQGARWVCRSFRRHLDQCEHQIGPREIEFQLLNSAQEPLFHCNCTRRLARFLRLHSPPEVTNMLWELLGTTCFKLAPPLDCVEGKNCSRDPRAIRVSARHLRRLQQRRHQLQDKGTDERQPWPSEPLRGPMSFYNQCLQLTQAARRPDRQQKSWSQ
# Tb MetRS inh = T. brucei MetRS inhibitors, primary screen, biochemical, luminescence; methionyl-tRNA synthetase (Trypanosoma brucei brucei); purified T. brucei MetRS, ATP depletion, Kinase-Glo luminescence; inhibition, % at 11.9 µM; 0.4% of 360,000 active; AID 624268, 2012;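 active = inhibition above a per-plate cutoff of the control wells' mean inhibition plus 3 SD, cut at about 5.5% in these data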;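 note: 0% = DMSO wells median and 100% = median of wells with control inhibitor compound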
#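 Test system – parasite MetRS enzyme · Reagent – substrates ATP, L-methionine and bulk Escherichia coli tRNA · Doses – 11.9 µM compound single dose, 0.9% DMSO · Times – 15 min enzyme-compound preincubation, 2 h reaction, 10 min detection, 25 °C · Signal – Kinase-Glo luminescence, ATP depletion format · Controls – DMSO-only wells as low control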
# hGIII sPLA2 conf = human group III sPLA2 inhibitors, confirmation, biochemical, QFRET, triplicate; shares compounds with sPLA2-III inh; recombinant hGIII-sPLA2, BODIPY PC-A2 QFRET fluorescence; inhibition, % at 12.2 µM; 34% of 2,000 active;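 active = mean inhibition across triplicates above the hit cutoff set in the earlier primary screen, cut at about 19% in these data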;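 note: 0% = enzyme with DMSO and 100% = DMSO wells lacking enzyme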
# BODIPY interf = 535nm fluorescence optical interference, confirmation, artefact control for HGIII-sPLA2 inhibitor project, biochemical, QFRET. inhibition, % at 12.2 µM. BODIPY FL product fluorescence interference. AID 743282, 2014. 8.5% of 2,000 active. shares compounds with sPLA2-III inh;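 active = average inhibition above the solvent-only control mean plus 3 SD, cut at about 6% in these data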;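 note: 0% = DMSO with substrate plus product and 100% = DMSO with substrate alone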
# 535nm interf DR = 535nm fluorescence optical interference, dose response, artefact control for HGIII-sPLA2 inhibitor project, biochemical, QFRET | 240 tested, under 10 active | BODIPY FL product fluorescence interference, cell-free | AID 743455, 2014 | IC50, µM | shares compounds with sPLA2-III inh;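 active = IC50 at or below 10 µM; inactive = IC50 above 10 µM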
# The depositor's hits bear a star; x = no result shown.
SMILES,PLCb3 inh,PLC-gamma1 inh,sPLA2-III inh,Tb MetRS inh,hGIII sPLA2 conf,BODIPY interf,others
CC(C)CN(CCCNC(=O)CN1N=C(c2ccc(Cl)cc2)CCC1=O)CC(C)C,5,4,25*,-1,32*,-13,
Oc1ccccc1N=Nc1ccccc1O,2,2,36*,0,36*,5,535nm interf DR=>122
O=C(N/N=C/c1c(O)ccc2ccccc12)c1cccc(C(F)(F)F)c1,-66,-61,43*,-1,-11,-5,
O=C(NC(=S)N1CCN(C/C=C/c2ccccc2)CC1)c1c(F)cccc1F,-4,-2,27*,-1,24*,-2,
COc1ccc(CNC(=S)OC2CCC23CCC(c2ccccc2)CC3)cc1 (stereo not given),3,7,3,x,x,x,
Cc1ccc(OCC(O)CNC2CCCC2)c(C)c1 (stereo not given),-5,0,12,0,x,x,
Cc1ccc(S(=O)(=O)N2c3ccccc3-c3c(ssc3=S)C2(C)C)cc1,2,4,28*,0,24*,5,
O=C1N(Cc2ccccc2)c2ccccc2C12CCCc1sc(CCc3ccccc3)nc12 (stereo not given),3,1,9,x,x,x,
Cc1ccc(NC(=S)NNC(=O)CSc2nnc(-c3ccc(C)cc3)n2C2CCCCC2)cc1,2,0,24*,x,18,-10,
COC(=O)c1sccc1NC(=S)Nc1cccc(F)c1,-5,3,19*,0,5,1,
Cc1ccc2c(c1)C1CS(=O)(=O)N(CCc3ccccc3)C(=O)N1C2 (stereo not given),2,8,19*,x,2,-9,
O=C(Nc1ccc(OC(F)(F)F)cc1)Nc1c(-c2ccc(C(F)(F)F)cc2)nc2ncccn12,-11,-5,1,x,x,x,
C=CCN1C=C/C(=C\C=C(C#N)C#N)c2ccccc21,2,2,28*,6,48*,13*,
O=C(Nc1ccccc1)C1Cc2c(-c3cccc(F)c3)ccnc2O1 (stereo not given),-1,2,-7,0,x,x,
COc1cc(/C=N/NC(=O)c2c(-c3c(Cl)cccc3Cl)noc2C)ccc1OCC(N)=O,-5,3,3,0,x,x,
O=C(CCNc1ccc(Cl)cc1)c1cccs1,2,3,-2,1,x,x,
O=C1OC(c2ccccc2)/C(=C(/O)c2ccc(Cl)cc2)C1=O (stereo not given),-5,8,22*,0,-39,-3,
OC(c1ccc(Cl)c(F)c1)c1ncc(-c2ccc(Oc3ccccc3)cc2)[nH]1 (stereo not given),-14,-6,-1,0,x,x,
COc1ccc(CNCC#Cc2cccnc2)c(OC)c1,-3,-5,1,x,x,x,
O=S1(=O)c2ccc(N3CCCC3)cc2Oc2ccccc2CN1Cc1cn(Cc2cccc(C(F)(F)F)c2)nn1,1,6,13,x,x,x,
C1=CCC(CN2CCN(C3CCCCCC3)CC2)CC1 (stereo not given),-4,7,20*,0,0,-14,
COc1ccc(CN2CCC(CNC(=O)Nc3ccc(Cl)cc3)CC2)cc1,1,2,-3,x,x,x,
COC(=O)C(C)(C)NC(=O)c1cccs1,-1,-4,-1,-1,x,x,
COc1ccc(NC(=S)NC2CC3CCC2C3)c(OC)c1 (stereo not given),-10,-6,21*,-1,20*,-1,
COC(=O)C1CN(C2CC2)CCS(=O)(=O)N1Cc1cn(Cc2ccc(Cl)cc2)nn1 (stereo not given),0,0,3,x,x,x,
SMILES,PLCb3 inh,PLC-gamma1 inh,sPLA2-III inh,Tb MetRS inh,hGIII sPLA2 conf,BODIPY interf,others
CCCCOCCCNC(=O)C[C@H]1C(=O)N(CCCOC)C2=CCCCC[C@]21C(=O)OC,2,-1,-3,x,x,x,
CC(C)Cn1c(-c2ccc(Br)cc2)c[nH]c1=S,0,4,28*,0,37*,6,
Cc1cc(C)nc(SCc2cc(=O)c(OC(=O)c3ccc(Cl)c([N+](=O)[O-])c3)co2)n1,-2,2,22*,0,-17,-11,
O=C(NNC(=O)c1ccccc1O)c1ccc(Cl)c(S(=O)(=O)N2CCCCC2)c1,-19,-16,20*,0,6,1,
Cc1ccccc1NC(=O)OC1CCC12CCC(c1ccccc1)CC2 (stereo not given),1,4,-5,x,x,x,
CN1CCN(NC(=O)c2cccc(Br)c2)CC1,-3,6,21*,0,2,-2,
CCCN1CCC(=O)N([C@H](CSc2ccccc2)CC(C)C)CC1,6,5,5,0,x,x,
CCOC(=O)CCNC(=O)N1CCCC(CCC(=O)N(C)CCc2ccccn2)C1 (stereo not given),0,5,24*,0,0,-10,
O=C(Nc1csnn1)c1csnn1,-8,-1,20*,-1,2,-6,
C[C@H]1COc2cc(NCCO)ccc2S(=O)(=O)N1,-1,-3,-6,x,x,x,
Cc1ccc(/C=N\NC(=O)CN2CCN(S(=O)(=O)c3ccc(Br)cc3)CC2)s1,-4,-3,-13,x,x,x,
Fc1ccc(NC(=S)Nc2nccs2)cc1,2,2,23*,1,28*,-3,535nm interf DR=>122
COc1ccc(C(=O)Nc2ccccc2C(=O)N2CCOCC2)cc1Br,0,0,5,0,x,x,
CN(C)c1ccc(C=c2c3ccccc3n3c2cc(-c2ccccc2)[n+]3C)cc1,-96,-77,31*,0,56*,-26,535nm interf DR=>122
O=C(CSc1nnc(Cc2cccs2)n1-c1ccc(Cl)cc1)Nc1ccc(OCc2ccccc2)cc1,1,0,-21,x,x,x,
CN(C)c1ccc(N=Cc2nc(-c3ccccc3)oc2OC(=O)c2cccc(Cl)c2)cc1,-7,-10,22*,-1,8,-4,
Nc1ccc(S(=O)(=O)Nc2ccc(Cl)nn2)cc1,0,3,22*,-1,2,-4,
Cc1nc2ccc(S(=O)(=O)N(C)CC(=O)NCc3ccc4c(c3)OCO4)cc2s1,0,0,-6,-1,x,x,
CC(C)(C)c1ccc(-c2nnc3n2N=C(c2ccc(Cl)cc2)CS3)cc1,-1,0,3,x,x,x,
CCC[C@H]1[C@@H](OC(=O)N2CCN(c3ccccc3)CC2)CC[C@@]23CCCN2C(=O)CCC[C@@H]13,3,-2,-14,x,x,x,

# Screens from PubChem.
